Blank lines part the entries; values can stand above or below the molecule they belong to. Activity calls are given as the source filed them. No cut-off for these calls is given here.
What was measured:
Rattus norvegicus [1] = experiment: Tested for in vivo inhibition of galactitol accumulation in the lens of galactose-fed rats at the dose of 0.9 (mg/kg/day); NS=Not significant; type: functional, organism-based; details: Lens of camera-type eye
Rattus norvegicus [2] = experiment: Tested for in vivo inhibition of galactitol accumulation in the sciatic nerve of galactose-fed rats at the dose of 10.8 (mg/kg/day); type: functional
In short: (§1)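 Rats were given a 20% galactose diet for 4 days, with the test compound administered in the diet. Sciatic nerve galactitol accumulation was measured, and activity is given as % inhibition at the stated daily dose (mg/kg/day). Values are mean ± SEM, n = 6 animals; p < 0.01 unless indicated. NS means no significant inhibition of polyol accumulation.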

[3] = biological target: Aldo-keto reductase family 1 member B1 (Bos taurus) (UniProt P16116); experiment: Inhibition of aldose reductase activity in partially purified bovine lens preparation at 10e-5 M
In short: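 Partially purified bovine lens aldose reductase. Reduction of DL-glyceraldehyde substrate followed spectrophotometrically. Activity expressed as average inhibition at the tested concentrations, 1×10^-5, 1×10^-6, 1×10^-7 and 4×10^-6 M as printed; IC50 in M where given.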

Rattus norvegicus [4] = experiment: Tested for in vivo inhibition of galactitol accumulation in the lens of galactose-fed rats at the dose of 10.8 (mg/kg/day); type: functional, Lens of camera-type eye
Rattus norvegicus [5] = experiment: Tested for in vivo inhibition of galactitol accumulation in the lens of galactose-fed rats at the dose of 47.9 (mg/kg/day); type: functional, Lens of camera-type eye
Rattus norvegicus [6] = experiment: Tested for in vivo inhibition of galactitol accumulation in the sciatic nerve of galactose-fed rats at the dose of 47.9 (mg/kg/day); type: functional; in short: as §1
Rattus norvegicus [7] = experiment: Tested for in vivo inhibition of galactitol accumulation in the lens of galactose-fed rats at the dose of 4.9 (mg/kg/day); NS=Not significant; type: functional, organism-based; details: Lens of camera-type eye
[8] = biological target: Aldo-keto reductase family 1 member B1 (Bos taurus) (UniProt P16116); experiment: Compound was tested in vitro for inhibition of aldose reductase activity in partially purified bovine lens preparation at 10 e-8 M
Rattus norvegicus [9] = experiment: Tested for in vivo inhibition of galactitol accumulation in the sciatic nerve of galactose-fed rats.4.9 (mg/kg/day); NS=Not significant; type: functional, organism-based
In short: (§2)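 Rats fed a 20% galactose diet for 4 days, with test compound given in the diet at the stated daily dose (mg/kg/day). Read-out is inhibition of galactitol (polyol) accumulation in sciatic nerve. Values are % inhibition, mean ± SEM of six animals; p < 0.01 unless marked (some p < 0.05). NS = no significant inhibition of polyol accumulation. Tolrestat was the reference standard.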

Rattus norvegicus [10] = experiment: Tested for in vivo inhibition of galactitol accumulation in the sciatic nerve of galactose-fed rats at the dose of 9.9 (mg/kg/day); NS=Not significant; type: functional, organism-based; in short: as §2
Rattus norvegicus [11] = experiment: Tested for in vivo inhibition of galactitol accumulation in the lens of galactose-fed rats at the dose of 24.1 (mg/kg/day); NS=Not significant; type: functional, organism-based; details: Lens of camera-type eye
Rattus norvegicus [12] = experiment: Tested for in vivo inhibition of galactitol accumulation in the sciatic nerve of galactose-fed rats at the dose of 24.1 (mg/kg/day); NS=Not significant; type: functional, organism-based; in short: as §1
Rattus norvegicus [13] = experiment: Tested for in vivo inhibition of galactitol accumulation in the sciatic nerve of galactose-fed rats at the dose of 10.0 (mg/kg/day); NS=Not significant; type: functional, organism-based; in short: as §1
Rattus norvegicus [14] = experiment: Tested for in vivo inhibition of galactitol accumulation in the lens of galactose-fed rats at the dose of 85 (mg/kg/day); type: functional, Lens of camera-type eye
In short: (§3)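 Galactosemic rats were fed 20% galactose for 4 days, with the compound mixed into the diet. […] galactitol accumulation was measured, and activity is given as % inhibition at the stated daily dose (mg/kg/day). Values are mean ± SEM of six animals; p < 0.01 unless indicated. NS means no significant inhibition of polyol accumulation.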

Rattus norvegicus [15] = experiment: Tested for in vivo inhibition of galactitol accumulation in the sciatic nerve of galactose-fed rats at the dose of 26.8 (mg/kg/day); type: functional; in short: as §1
Rattus norvegicus [16] = experiment: Tested for in vivo inhibition of galactitol accumulation in the lens of galactose-fed rats at the dose of 26.8 (mg/kg/day); NS=Not significant; type: functional, organism-based; details: Lens of camera-type eye
Rattus norvegicus [17] = experiment: Tested for in vivo inhibition of galactitol accumulation in the sciatic nerve of galactose-fed rats at the dose of 85 (mg/kg/day); type: functional; in short: as §2
Rattus norvegicus [18] = experiment: Tested for in vivo inhibition of galactitol accumulation in the lens of galactose-fed rats at the dose of 24.8 (mg/kg/day); NS=Not significant; type: functional, organism-based; details: Lens of camera-type eye
Rattus norvegicus [19] = experiment: Tested for in vivo inhibition of galactitol accumulation in the sciatic nerve of galactose-fed rats at the dose of 24.8 (mg/kg/day); NS=Not significant; type: functional, organism-based; in short: as §1
Rattus norvegicus [20] = experiment: Tested for in vivo inhibition of galactitol accumulation in the lens of galactose-fed rats at the dose of 54 (mg/kg/day); NS=Not significant; type: functional, organism-based; details: Lens of camera-type eye
Rattus norvegicus [21] = experiment: tTested for in vivo inhibition of galactitol accumulation in the sciatic nerve of galactose-fed rats at the dose of 54 (mg/kg/day); NS=Not significant; type: functional, organism-based; in short: as §2
Rattus norvegicus [22] = experiment: Tested for in vivo inhibition of galactitol accumulation in the lens of galactose-fed rats at the dose of 55.4 (mg/kg/day); NS=Not significant; type: functional, organism-based; details: Lens of camera-type eye; in short: as §3
Rattus norvegicus [23] = experiment: Tested for in vivo inhibition of galactitol accumulation in the sciatic nerve of galactose-fed rats at the dose of 55.4 (mg/kg/day); NS=Not significant; type: functional, organism-based; in short: as §2
Rattus norvegicus [24] = experiment: Tested for in vivo inhibition of galactitol accumulation in the sciatic nerve of galactose-fed rats at the dose of 24; NS=Not significant; type: functional, organism-based; in short: as §1
[25] = biological target: Aldo-keto reductase family 1 member B1 (Bos taurus) (UniProt P16116); experiment: Inhibition of aldose reductase activity in partially purified bovine lens preparation at 4*10 e-8 M
Rattus norvegicus [26] = experiment: Tested for in vivo inhibition of galactitol accumulation in the lens of galactose-fed rats at the dose of 24 (mg/kg/day); NS=Not significant; type: functional, organism-based; details: Lens of camera-type eye
Rattus norvegicus [27] = experiment: Tested for in vivo inhibition of galactitol accumulation in the sciatic nerve of galactose-fed rats at the dose of 5.3 (mg/kg/day); NS=Not significant; type: functional, organism-based; in short: as §2
Rattus norvegicus [28] = experiment: Tested for in vivo inhibition of galactitol accumulation in the lens of galactose-fed rats at the dose of 5.3 (mg/kg/day); NS=Not significant; type: functional, organism-based; details: Lens of camera-type eye
Rattus norvegicus [29] = experiment: Tested for in vivo inhibition of galactitol accumulation in the sciatic nerve of galactose-fed rats at the dose of 4.7 (mg/kg/day); type: functional; in short: as §1
Rattus norvegicus [30] = experiment: Tested for in vivo inhibition of galactitol accumulation in the lens of galactose-fed rats at the dose of 4.7 (mg/kg/day); NS=Not significant; type: functional, organism-based; details: Lens of camera-type eye
Rattus norvegicus [31] = experiment: Tested for in vivo inhibition of galactitol accumulation in the lens of galactose-fed rats at the dose of 48 (mg/kg/day); type: functional, Lens of camera-type eye
Rattus norvegicus [32] = experiment: Tested for in vivo inhibition of galactitol accumulation in the sciatic nerve of galactose-fed rats at the dose of 48 (mg/kg/day); type: functional; in short: as §2

SMILES: CC(C)=NN1C(=O)CC2(C(=O)N(Cc3ccc(Br)cc3F)C(=O)c3ccccc32)C1=O (stereo unspecified)
inhibition (Rattus norvegicus [1]): inactive | Inhibition (Rattus norvegicus [2]): 82% | inhibition [3]: inactive | Inhibition (Rattus norvegicus [4]): 30%

SMILES: CON1C(=O)CC2(C(=O)N(Cc3ccc(Br)cc3F)C(=O)c3ccccc32)C1=O (stereo unspecified)
inhibition (Rattus norvegicus [10]): inactive | inhibition [3]: inactive

SMILES: O=C1CC2(C(=O)N1CC(F)(F)F)C(=O)N(Cc1ccc(Br)cc1F)C(=O)c1ccccc12 (stereo unspecified)
inhibition (Rattus norvegicus [13]): inactive | inhibition [3]: inactive

SMILES: CCNC(=O)CC1C(=O)N(Cc2ccc(Br)cc2F)C(=O)c2ccccc21 (stereo unspecified)
inhibition (Rattus norvegicus [18]): inactive | inhibition (Rattus norvegicus [19]): inactive | inhibition [3]: inactive

SMILES: O=C1CC2(N1)C(=O)N(Cc1ccc(Br)cc1F)C(=O)c1ccc(F)cc12 (stereo unspecified)
inhibition (Rattus norvegicus [20]): inactive | inhibition (Rattus norvegicus [21]): inactive

SMILES: O=C1c2ccccc2C2(CC(=O)N(NS(=O)(=O)C(F)(F)F)C2=O)C(=O)N1Cc1ccc(Br)cc1F (stereo unspecified)
inhibition (Rattus norvegicus [22]): inactive | inhibition [3]: inactive | inhibition (Rattus norvegicus [23]): inactive

SMILES: O=C1c2ccccc2C2(CC(=O)N(N=C3CCCC3)C2=O)C(=O)N1Cc1ccc(Br)cc1F (stereo unspecified)
Inhibition (Rattus norvegicus [29]): 86% | inhibition (Rattus norvegicus [30]): inactive | Inhibition (Rattus norvegicus [31]): 76% | Inhibition (Rattus norvegicus [32]): 82% | inhibition [3]: inactive

More lines, main results first:

inhibition [3]: 51%
SMILES: COC(=O)NC(=O)CC1C(=O)N(C)C(=O)c2ccc(C(F)(F)F)cc21 (stereo unspecified)
Inhibition (Rattus norvegicus [5]): 26% | Inhibition (Rattus norvegicus [6]): 52%

inhibition [8]: 35%
SMILES: CN1C(=O)c2ccc(Cl)cc2C(CC(=O)O)C1=O (stereo unspecified)
inhibition (Rattus norvegicus [7]): inactive | inhibition (Rattus norvegicus [9]): inactive

inhibition [3]: 45%
SMILES: CONC(=O)CC1C(=O)N(Cc2ccc(Br)cc2F)C(=O)c2ccccc21 (stereo unspecified)
inhibition (Rattus norvegicus [11]): inactive | inhibition (Rattus norvegicus [12]): inactive

inhibition [3]: 61%
SMILES: COC(=O)NC(=O)CC1C(=O)N(C)C(=O)c2ccccc21 (stereo unspecified)
Inhibition (Rattus norvegicus [14]): 37% | Inhibition (Rattus norvegicus [15]): 21% | inhibition (Rattus norvegicus [16]): inactive | Inhibition (Rattus norvegicus [17]): 59%

inhibition [25]: 65%
SMILES: O=C(O)CC1C(=O)N(Cc2nc3cc(C(F)(F)F)ccc3s2)C(=O)c2ccccc21 (stereo unspecified)
inhibition (Rattus norvegicus [24]): inactive | inhibition (Rattus norvegicus [26]): inactive

inhibition [3]: inactive
SMILES: CN1C(=O)c2ccc(Cl)cc2C(CC(N)=O)C1=O (stereo unspecified)
inhibition (Rattus norvegicus [27]): inactive | inhibition (Rattus norvegicus [28]): inactive

Source: ChEMBL document CHEMBL1127562, “N-substituted spirosuccinimide, spiropyridazine, spiroazetidine, and acetic acid aldose reductase inhibitors derived from isoquinoline-1,3-diones. 2” (J Med Chem, 1994)
